pIC50: −log10 of the molar value. The source made the active and inactive calls. No cut-off for these calls is given here.
What was measured:
[1] = Cmax in C57BL/6 mouse plasma at 0.3 mg/kg, iv by LC-MS/MS analysis; type: ADME, organism-based; set-up: route intravenous, dose 0.3 mg/kg
[2] = Oral bioavailability in C57BL/6 mouse plasma at 0.3 mg/kg, IG by LC-MS/MS analysis; type: ADME, organism-based
[3] = AUC (0 to infinitive) in C57BL/6 mouse plasma at 3 mg/kg, iv by LC-MS/MS analysis; type: ADME, organism-based; set-up: time infinity, route intravenous, dose 3 mg/kg
[4] = AUC (0 to infinitive) in C57BL/6 mouse plasma at 10 mg/kg, IG by LC-MS/MS analysis; type: ADME, organism-based; set-up: route […], time infinity, dose 10 mg/kg; conditions: po
[5] = Half life in C57BL/6 mouse plasma at 0.3 mg/kg, iv by LC-MS/MS analysis; type: ADME, organism-based
[6] = MRT in C57BL/6 mouse plasma at 0.3 mg/kg, iv by LC-MS/MS analysis; type: ADME, organism-based
[7] = target: T1, Phospholipase A2 (Homo sapiens, UniProt P04054); assay: Inhibition of PLA2 (unknown origin) using soybean phosphatidylcholine as substrate at 3 uM preincubated for 30 mins followed incubated for 60 mins after substrate addition by microplate reader relative to control
In short: (§1)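 PLA2 (4 μg/L in PBS) was preincubated 30 min at 37 °C with inhibitor in 125 mM Tris. Substrate was then added for 60 min: soybean phosphatidylcholine with Tris, CaCl₂, sodium deoxycholate and 0.5% Triton X-100. Liberated free fatty acids were quantified colorimetrically at OD550. Results are % inhibition versus enzyme without inhibitor, n = 3.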

[8] = tested on: SH-SY5Y; assay: Cytotoxicity against human SH-SY5Y cells assessed as toxicity at 30 uM incubated for 24 hrs by CCK-8 assay; type: cell-based
In short: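 SH-SY5Y cells were seeded at 2 × 10⁴ per well and grown 12 h at 37 °C. They were then treated with compound (1–30 μM) under normoxic, normal-glucose conditions for 24 h. CCK-8 (10%) was added for 2 h at 37 °C and OD450 read. Viability was taken relative to untreated control after blank subtraction, with three replicate wells.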

[9] = Half life in C57BL/6 mouse plasma at 10 mg/kg, IG by LC-MS/MS analysis; type: ADME, organism-based; conditions: po
[10] = Clearance in C57BL/6 mouse plasma at 1 mg/kg, iv by LC-MS/MS analysis; type: ADME, organism-based
[11] = AUC (0 to infinitive) in C57BL/6 mouse plasma at 100 mg/kg, IG by LC-MS/MS analysis; type: ADME, organism-based; set-up: route […], time infinity, dose 100 mg/kg; conditions: po
[12] = AUC (0 to infinitive) in C57BL/6 mouse plasma at 1 mg/kg, iv by LC-MS/MS analysis; type: ADME, organism-based; set-up: time infinity, route intravenous, dose 1 mg/kg
[13] = Oral bioavailability in C57BL/6 mouse plasma at 1 mg/kg, IG by LC-MS/MS analysis; type: ADME, organism-based
[14] = MRT in C57BL/6 mouse plasma at 10 mg/kg, IG by LC-MS/MS analysis; type: ADME, organism-based; conditions: po
[15] = target: Transient receptor potential cation channel subfamily M member 8 (Homo sapiens, UniProt Q7Z2W7); assay: Inhibition of human TRPM8 expressed in HEK293T cells assessed as blocked of menthol-activated current at 10 uM by whole cell patch clamp electrophysiology relative to control; type: cell-based
In short: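 Whole-cell patch clamp was run at room temperature on HEK293T cells transiently cotransfected with human TRPM8 plus GFP, 24–48 h before recording. ECS was 145 NaCl, 5.6 KCl, 2 MgCl₂, 1.2 CaCl₂, 10 HEPES, pH 7.2. Current was activated with 1 mM menthol, and compound was perfused at least 60 s after it stabilized. Inhibition was calculated relative to stable agonist current minus residual current; n = 3–6.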

[16] = Clearance in C57BL/6 mouse plasma at 10 mg/kg, IG by LC-MS/MS analysis; type: ADME, organism-based; conditions: po
[17] = target: T2, Transient receptor potential cation channel subfamily M member 2 (Homo sapiens, UniProt O94759); assay: Inhibition of human TRPM2 expressed in HEK293T cells assessed as blocked of ADPR-activated current by whole cell patch clamp electrophysiology; type: cell-based
[18] = Tmax in C57BL/6 mouse plasma at 10 mg/kg, IG by LC-MS/MS analysis; type: ADME, organism-based; conditions: po
[19] = Cmax in C57BL/6 mouse plasma at 1 mg/kg, iv by LC-MS/MS analysis; type: ADME, organism-based; set-up: route intravenous, dose 1 mg/kg
[20] = AUC (0 to t) in C57BL/6 mouse plasma at 1 mg/kg, iv by LC-MS/MS analysis; type: ADME, organism-based; set-up: dose 1 mg/kg
[21] = AUC (0 to t) in C57BL/6 mouse plasma at 0.3 mg/kg, iv by LC-MS/MS analysis; type: ADME, organism-based; set-up: dose 0.3 mg/kg
[22] = Toxicity in C57BL/6 mouse assessed as adverse effect at 100 mg/kg, IG; type: organism-based; conditions: in vivo, po
[23] = tested on: Mus musculus; assay: Neuroprotective activity in mouse model of transient middle cerebral artery occlusion-induced cerebral ischemia-reperfusion injury assessed as reduction in infarct volume at 1 mg/kg, iv treated for 3 hrs after onset of reperfusion by TTC staining based assay (reference value: 52 +/- 1.7%); type: functional; set-up: scale not given: the % may be the effect or the level left
[24] = MRT in C57BL/6 mouse plasma at 1 mg/kg, iv by LC-MS/MS analysis; type: ADME, organism-based
[25] = tested on: Mus musculus; assay: Neuroprotective activity in mouse model of transient middle cerebral artery occlusion-induced cerebral ischemia-reperfusion injury assessed as reduction neurological score at 0.3 mg/kg, iv treated for 3 hrs after onset of reperfusion by TTC staining based assay relative to control; type: functional, organism-based
[26] = target: T1, Phospholipase A2; assay: Inhibition of PLA2 (unknown origin) using soybean phosphatidylcholine as substrate at 10 uM preincubated for 30 mins followed incubated for 60 mins after substrate addition by microplate reader relative to control; in short: as §1
[27] = AUC (0 to infinitive) in C57BL/6 mouse plasma at 0.3 mg/kg, iv by LC-MS/MS analysis; type: ADME, organism-based; set-up: time infinity, route intravenous, dose 0.3 mg/kg
[28] = Half life in C57BL/6 mouse plasma at 100 mg/kg, IG by LC-MS/MS analysis; type: ADME, organism-based; conditions: po
[29] = target: T2, Transient receptor potential cation channel subfamily M member 2; assay: Inhibition of human TRPM2 expressed in HEK293T cells assessed as suppression of H2O2-induced calcium flux at 1 uM measured after 30 mins by Fluo-3/AM assay; type: cell-based
[30] = Cmax in C57BL/6 mouse plasma at 10 mg/kg, IG by LC-MS/MS analysis; type: ADME, organism-based; set-up: route […], dose 10 mg/kg; conditions: po
[31] = tested on: Mus musculus; assay: Neuroprotective activity in mouse model of transient middle cerebral artery occlusion-induced cerebral ischemia-reperfusion injury assessed as reduction neurological score at 1 mg/kg, iv treated for 3 hrs after onset of reperfusion by TTC staining based assay relative to control; type: functional, organism-based
[32] = tested on: Mus musculus; assay: Neuroprotective activity in mouse model of transient middle cerebral artery occlusion-induced cerebral ischemia-reperfusion injury assessed as reduction in infarct volume at 3 mg/kg, iv treated for 3 hrs after onset of reperfusion by TTC staining based assay (reference value: 57.6 +/- 4.9%); type: functional; set-up: scale not given: the % may be the effect or the level left
[33] = Half life in C57BL/6 mouse plasma at 1 mg/kg, iv by LC-MS/MS analysis; type: ADME, organism-based
[34] = Cmax in C57BL/6 mouse plasma at 3 mg/kg, iv by LC-MS/MS analysis; type: ADME, organism-based; set-up: route intravenous, dose 3 mg/kg
[35] = Tmax in C57BL/6 mouse plasma at 0.3 mg/kg, iv by LC-MS/MS analysis; type: ADME, organism-based

T2 sequence (O94759 whole entry): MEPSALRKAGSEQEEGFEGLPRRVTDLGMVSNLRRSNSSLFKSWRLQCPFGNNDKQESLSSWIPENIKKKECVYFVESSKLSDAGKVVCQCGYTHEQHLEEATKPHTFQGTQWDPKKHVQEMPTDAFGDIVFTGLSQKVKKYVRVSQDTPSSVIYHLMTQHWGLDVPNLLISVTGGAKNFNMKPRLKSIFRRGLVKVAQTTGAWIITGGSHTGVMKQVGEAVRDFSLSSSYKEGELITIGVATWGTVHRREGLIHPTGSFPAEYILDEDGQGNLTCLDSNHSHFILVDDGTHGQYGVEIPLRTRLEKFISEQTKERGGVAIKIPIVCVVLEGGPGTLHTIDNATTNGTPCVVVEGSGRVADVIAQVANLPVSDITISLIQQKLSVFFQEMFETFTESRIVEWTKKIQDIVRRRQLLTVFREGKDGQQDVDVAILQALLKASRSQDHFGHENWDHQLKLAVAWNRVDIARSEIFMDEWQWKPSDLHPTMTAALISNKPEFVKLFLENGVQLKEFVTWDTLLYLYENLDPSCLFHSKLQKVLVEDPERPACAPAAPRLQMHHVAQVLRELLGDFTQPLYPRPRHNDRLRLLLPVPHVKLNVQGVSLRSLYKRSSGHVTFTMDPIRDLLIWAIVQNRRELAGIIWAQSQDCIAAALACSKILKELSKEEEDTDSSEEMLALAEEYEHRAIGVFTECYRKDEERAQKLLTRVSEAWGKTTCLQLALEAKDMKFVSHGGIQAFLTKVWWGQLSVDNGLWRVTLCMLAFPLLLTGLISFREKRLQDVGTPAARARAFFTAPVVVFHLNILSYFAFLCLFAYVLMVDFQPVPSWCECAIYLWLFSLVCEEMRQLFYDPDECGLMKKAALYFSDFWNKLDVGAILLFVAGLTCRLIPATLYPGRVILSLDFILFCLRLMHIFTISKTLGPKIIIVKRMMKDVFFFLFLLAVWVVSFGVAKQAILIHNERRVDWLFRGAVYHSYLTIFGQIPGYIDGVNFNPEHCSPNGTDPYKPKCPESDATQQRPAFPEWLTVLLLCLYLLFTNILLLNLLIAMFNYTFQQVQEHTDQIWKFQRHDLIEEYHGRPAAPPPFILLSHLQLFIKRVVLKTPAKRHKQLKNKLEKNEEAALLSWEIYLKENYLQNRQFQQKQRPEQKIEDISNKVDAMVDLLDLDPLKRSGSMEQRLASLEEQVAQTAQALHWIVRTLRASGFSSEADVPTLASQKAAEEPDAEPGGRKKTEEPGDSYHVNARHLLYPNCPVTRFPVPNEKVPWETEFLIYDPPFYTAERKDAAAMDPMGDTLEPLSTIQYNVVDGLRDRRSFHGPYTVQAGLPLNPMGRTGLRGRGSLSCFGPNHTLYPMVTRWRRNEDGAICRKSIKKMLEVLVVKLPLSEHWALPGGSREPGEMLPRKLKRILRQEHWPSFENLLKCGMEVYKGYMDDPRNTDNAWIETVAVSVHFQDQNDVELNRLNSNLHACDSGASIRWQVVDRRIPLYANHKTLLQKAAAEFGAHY
T1 sequence (P04054 23-148 limits assumed): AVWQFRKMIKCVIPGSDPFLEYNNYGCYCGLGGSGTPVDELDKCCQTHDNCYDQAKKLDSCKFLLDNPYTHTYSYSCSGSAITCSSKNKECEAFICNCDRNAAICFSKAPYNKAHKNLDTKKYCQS
Sequence of Transient receptor potential cation channel subfamily M member 8 (Q7Z2W7 whole entry, looked up, the tested form may be a part): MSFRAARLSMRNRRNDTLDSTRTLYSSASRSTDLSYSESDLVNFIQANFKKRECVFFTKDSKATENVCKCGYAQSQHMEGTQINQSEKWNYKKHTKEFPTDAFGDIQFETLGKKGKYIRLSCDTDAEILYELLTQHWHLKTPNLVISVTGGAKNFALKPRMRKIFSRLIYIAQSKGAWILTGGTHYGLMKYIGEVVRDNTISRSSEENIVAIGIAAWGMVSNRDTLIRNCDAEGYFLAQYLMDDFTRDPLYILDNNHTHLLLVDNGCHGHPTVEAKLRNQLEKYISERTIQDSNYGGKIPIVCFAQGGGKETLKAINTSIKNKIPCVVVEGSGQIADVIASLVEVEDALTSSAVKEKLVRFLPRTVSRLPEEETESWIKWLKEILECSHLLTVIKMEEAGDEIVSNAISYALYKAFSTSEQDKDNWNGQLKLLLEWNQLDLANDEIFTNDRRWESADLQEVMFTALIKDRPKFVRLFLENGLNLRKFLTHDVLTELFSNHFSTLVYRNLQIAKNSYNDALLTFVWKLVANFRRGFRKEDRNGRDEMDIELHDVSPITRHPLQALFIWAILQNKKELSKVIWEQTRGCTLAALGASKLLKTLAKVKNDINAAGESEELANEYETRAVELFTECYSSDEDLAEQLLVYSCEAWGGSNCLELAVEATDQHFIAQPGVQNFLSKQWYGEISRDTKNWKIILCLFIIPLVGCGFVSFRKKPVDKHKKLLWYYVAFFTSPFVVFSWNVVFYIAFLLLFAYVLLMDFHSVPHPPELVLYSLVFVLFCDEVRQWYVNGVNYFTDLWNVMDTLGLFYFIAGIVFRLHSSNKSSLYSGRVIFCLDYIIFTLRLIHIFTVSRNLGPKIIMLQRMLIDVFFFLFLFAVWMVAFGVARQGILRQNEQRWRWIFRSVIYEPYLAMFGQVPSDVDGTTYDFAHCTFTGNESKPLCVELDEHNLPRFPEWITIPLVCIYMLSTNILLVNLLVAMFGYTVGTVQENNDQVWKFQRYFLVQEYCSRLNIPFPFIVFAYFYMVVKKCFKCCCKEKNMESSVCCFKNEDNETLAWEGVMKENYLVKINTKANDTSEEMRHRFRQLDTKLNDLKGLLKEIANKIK

`O=C(/C=C/c1ccc(-c2cccc(C(F)(F)F)c2)cc1)Nc1ccccc1C(=O)O` gave a Cmax [1] of 5070 ng/mL, a bioavailability [2] of 90.4% and an AUC(0-inf) [3] of 40.9 µg·h/mL. The AUC(0-inf) [4] was 160 µg·h/mL, the half-life [5] was 0.93 h and the MRT [6] was 1.19 h. The inhibition [7] was 7.8%, the Activity [8] was under 10% and the half-life [9] was 1.42 h. For the same compound, the clearance [10] was 0.882 mL/min/kg, the AUC(0-inf) [11] was 1870 µg·h/mL and the AUC(0-inf) [12] was 18.9 µg·h/mL. It also gave a bioavailability [13] of 84.8%, an MRT [14] of 2.25 h and an inhibition [15] of 22.6%. The CL/F [16] was 1.04 mL/min/kg, the pIC50 [17] was 6.10 and the Tmax [18] was 0.5 h. It also gave a Cmax [19] of 13000 ng/mL, an AUC(0-t) [20] of 18.5 µg·h/mL and an AUC(0-t) [21] of 5.2 µg·h/mL. For the same compound, the Activity [22] was “Non-Toxic”, the Activity [23] was 38.5% and the MRT [24] was 1.7 h. For the same compound, the Activity [25] was “inactive”, the inhibition [26] was 14.8% and the AUC(0-inf) [27] was 5.45 µg·h/mL. It also gave a half-life [28] of 3.62 h, an inhibition [29] of over 45% and a Cmax [30] of 58400 ng/mL. For the same compound, the Activity [31] was “inactive”, the Activity [32] was 38.9% and the half-life [33] was 1.7 h. It also gave a Cmax [34] of 24300 ng/mL and a Tmax [35] of 4.8 min.

From ChEMBL document CHEMBL4834416, “The Discovery of Novel ACA Derivatives as Specific TRPM2 Inhibitors that Reduce Ischemic Injury Both In Vitro and In Vivo” (J Med Chem, 2021)
